Source: ChEMBL document CHEMBL1765044, “3-Hydroxypyrimidine-2,4-diones as an inhibitor scaffold of HIV integrase” (J Med Chem, 2011)

Key:
[1] = Inhibition of HIV recombinant integrase strand transfer activity expressed in Escherichia coli after 60 mins using [32P]-labeled oligonucleotide substrate by densitometric analysis; parameters: species or system Human immunodeficiency virus
[2] = Inhibition of Human immunodeficiency virus recombinant integrase 3'-processing activity expressed in Escherichia coli after 60 mins using [32P]-labeled oligonucleotide substrate by densitometric analysis
[3] = tested on: Human immunodeficiency virus 1; experiment: Antiviral activity against Human immunodeficiency virus 1 3B infected in human CEM-SS cells assessed as cytoprotection against virus-induced toxicity at 10 uM after 6 days by MTS assay; assay type: functional
Method in brief: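 Single-concentration screen at 10 μM, run only on compounds with strand-transfer IC50 ≤10 μM. CPE reduction (%) and cell viability (%) assessed by MTS; AZT positive control.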

[4] = tested on: Human immunodeficiency virus 1; experiment: Antiviral activity against Human immunodeficiency virus 1 3B infected in CEM-SS cells assessed as reduction in virus-induced cytopathic effect at 10 uM after 6 days; assay type: functional; parameters: scale not given: the % may be the effect or the level left
Method in brief: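 CEM-SS cells were mixed with pre-titered HIV-1 IIIB and the compound at a single 10 μM and incubated for 6 days. Virus dose was set to give 70–95% viability loss in virus-control wells. CPE reduction (cytoprotection) and cell viability were read by MTS. Plates included cell, virus, compound-toxicity and colorimetric control wells, with AZT as positive control.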

[5] = tested on: Human immunodeficiency virus 1; experiment: Fold resistance, ratio for Human immunodeficiency virus 1 NL4-3 reverse transcriptase K103N mutant to wild-type Human immunodeficiency virus 1 NL4-3 reverse transcriptase
Method in brief: (§1)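 HIV-1 NL4-3 strains carrying the reverse transcriptase K103N or Y181C mutation were tested in MAGI R5 cells, with the NNRTI TNK-651 as control. Fold-resistance is the mutant/wild-type ratio.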

[6] = tested on: Human immunodeficiency virus 1; experiment: Fold resistance, ratio for Human immunodeficiency virus 1 NL4-3 reverse transcriptase Y181C mutant to wild-type Human immunodeficiency virus 1 NL4-3 reverse transcriptase; method in brief: as §1
[7] = tested on: Human immunodeficiency virus 1; experiment: Antiviral activity against Human immunodeficiency virus 1 3B infected in CEM-SS cells assessed as inhibition of viral replication after 6 days; assay type: functional, organism-based; conditions: 144 h
Method in brief: (§2)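 CEM-SS cells mixed with pre-titered HIV-1 IIIB (titer chosen so virus-control wells lose 70–95% viability) plus compound in dose response, incubated 6 days. Viability read by MTS; controls are cells alone, cells+virus, cells+compound and compound alone. EC50 is the concentration protecting 50% against virus-induced loss; CC50 is the concentration killing 50% of cells; TI = CC50/EC50. AZT used as positive control.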

[8] = Therapeutic index, ratio of CC50 for human CEM-SS cells to EC50 for Human immunodeficiency virus 1 3B; assay type: cell-based; conditions: read-out: TI
Method in brief: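 CEM-SS cells mixed with HIV-1 IIIB and compound, incubated 6 days; virus pre-titered so control wells lose 70–95% viability. Cytoprotection (EC50) and cytotoxicity in uninfected compound-only wells (CC50) read by MTS from dose-response. TI calculated as CC50/EC50. Controls: cells only, virus only, and compound only (colorimetric). AZT served as positive control.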

[9] = tested on: CEM-SS; experiment: (§3) Cytotoxicity against human CEM-SS cells infected with Human immunodeficiency virus 1 3B after 6 days by MTS assay; assay type: cell-based; conditions: cem-ss, 144 h; method in brief: as §2
[10] = tested on: Human immunodeficiency virus 1; experiment: Fold resistance, ratio of EC50 for raltegravir-resistant Human immunodeficiency virus 1 1556-1 expressing integrase Y143C mutant to EC50 for raltegravir-resistant Human immunodeficiency virus 1 1556-1 expressing wild-type integrase; assay type: functional
[11] = tested on: Human immunodeficiency virus 1; conditions: NL4-3
[12] = tested on: Human immunodeficiency virus 1; conditions: NL4-3; remark: listed apart in the source
[13] = tested on: Human immunodeficiency virus 1; experiment: Ratio of IC50 for Human immunodeficiency virus 1 NL4-3 integrase Y143R mutant to IC50 for wild-type Human immunodeficiency virus 1 NL4-3 integrase
Method in brief: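 Recombinant HIV-1 integrase (wild type or mutant) was expressed in E. coli, with 10% glycerol in all buffers. Reactions were stopped with EDTA/formamide dye. IC50 came from a logistic nonlinear fit; the ratio is IC50 mutant/WT from two independent experiments.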

[14] = Cytotoxicity against human MT4 cells infected with raltegravir-resistant Human immunodeficiency virus 1 8070-2; assay type: cell-based; conditions: MT4 cells infected with raltegravir-resistant HIV-1 8070-2, read-out: TC50 (the source's name)
[15] = Cytotoxicity against human MT4 cells infected with raltegravir-resistant Human immunodeficiency virus 1 4736-2; assay type: cell-based; conditions: MT4 cells infected with raltegravir-resistant HIV-1 4736-2, read-out: TC50 (the source's name)
[16] = Cytotoxicity against human MT4 cells infected with raltegravir-resistant Human immunodeficiency virus 1 1556-1; assay type: cell-based; conditions: MT4 cells infected with raltegravir-resistant HIV-1 1556-1, read-out: TC50 (the source's name)
[17] = as §3; assay type: cell-based; conditions: CEM-SS cells infected with HIV-1 3B, read-out: TC50; method in brief: as §2

| SMILES | IC50 [1] | IC50 [2] | Activity [3] | other results |
| --- | --- | --- | --- | --- |
| CCc1c(Cc2ccccc2)n(Cc2ccccc2)c(=O)n(O)c1=O | > 111 µM | > 111 µM | – | – |
| CC(C)c1c(Cc2ccc(F)cc2)n(Cc2ccccc2)c(=O)n(O)c1=O | 32 µM | > 111 µM | – | – |
| CC(C)c1c(Cc2ccccc2)n(Cc2ccccc2)c(=O)n(O)c1=O | 28 µM | > 111 µM | – | – |
| CC(C)c1c(Cc2ccccc2)n(COCCCc2ccc(F)cc2)c(=O)n(O)c1=O | 3.2 µM | > 111 µM | 92% | Activity [4]: 30% |
| CC(C)c1c(Cc2ccccc2)n(COCCCCc2ccc(F)cc2)c(=O)n(O)c1=O | 4.5 µM | > 111 µM | 88% | Activity [4]: 12% |
| CCc1c(Cc2ccccc2)c(=O)n(O)c(=O)n1COCc1ccccc1 | 36 µM | > 111 µM | – | – |
| CC(C)c1c(Cc2ccccc2)n(COCCc2ccc(F)cc2)c(=O)n(O)c1=O | 1.6 µM | > 111 µM | 83% | Activity [4]: 27% |
| CC(C)c1c(Cc2ccccc2)n(COCc2ccc(F)cc2)c(=O)[nH]c1=O | > 111 µM | > 111 µM | – | – |
| O=c1c2ccccc2n(Cc2ccc(F)cc2)c(=O)n1O | – | > 111 µM | – | – |
| CC(C)c1c(Cc2ccccc2)n(COCc2ccc(F)cc2)c(=O)n(C)c1=O | > 111 µM | > 111 µM | – | – |
| CC(C)c1c(Cc2ccccc2)n(COCc2ccc(F)cc2)c(=O)n(O)c1=O | – | – | – | Ratio [5]: 16; Ratio [6]: 48 |
| CC(C)c1c(Cc2ccccc2)n(COCc2ccc(F)cc2F)c(=O)n(O)c1=O | 4.8 µM | > 111 µM | 100% | EC50 [7]: 2.1 µM; selectivity ratio [8]: > 47; CC50 [9]: > 100 µM |
| Cc1cn(Cc2ccccc2)c(=O)n(O)c1=O | > 111 µM | > 111 µM | – | – |
| Cc1cn(Cc2ccc(F)cc2)c(=O)n(O)c1=O | > 111 µM | > 111 µM | – | – |
| CC(C)c1c(Cc2ccccc2)n(CCc2ccc(F)cc2)c(=O)n(O)c1=O | 46 µM | > 111 µM | – | – |
| CC(C)c1c(Cc2ccccc2)n(CCCc2ccc(F)cc2)c(=O)n(O)c1=O | 0.44 µM | > 111 µM | 97% | Activity [4]: 12% |

| SMILES | IC50 [1] | IC50 [2] | Activity [3] | other results |
| --- | --- | --- | --- | --- |
| CC(C)c1c(Cc2ccccc2)n(CCCCc2ccc(F)cc2)c(=O)n(O)c1=O | 0.56 µM | > 111 µM | 94% | Activity [4]: 6% |
| CCc1c(Cc2ccccc2)c(=O)n(O)c(=O)n1COCc1ccc(F)cc1 | 11 µM | > 111 µM | – | – |
| CCc1c(Cc2ccccc2)n(COCc2ccccc2)c(=O)n(O)c1=O | 8.2 µM | > 111 µM | – | – |
| COn1c(=O)c(C(C)C)c(Cc2ccccc2)n(COCc2ccc(F)cc2)c1=O | > 111 µM | > 111 µM | – | – |
| Cc1nnc(C(=O)NC(C)(C)c2nc(C(=O)NCc3ccc(F)cc3)c(O)c(=O)n2C)o1 [RALTEGRAVIR] | – | – | – | Ratio EC50 [10]: >855; Ratio IC50 [11]: 139; Ratio IC50 [12]: 8; Ratio IC50 [13]: 24 |
| CCc1c(Cc2ccccc2)n(Cc2ccc(F)cc2)c(=O)n(O)c1=O | 24 µM | > 111 µM | – | – |
| CCc1c(Cc2ccccc2)c(=O)[nH]c(=O)n1COCc1ccccc1 | – | – | 100% | Activity [4]: 48% |
| CC(C)c1c(Cc2ccc(F)cc2)n(Cc2ccc(F)cc2)c(=O)n(O)c1=O | 73 µM | > 111 µM | – | – |
| CC(C)c1c(Cc2ccc(F)cc2)n(COCc2ccc(F)cc2)c(=O)n(O)c1=O | 5.5 µM | > 111 µM | – | – |
| O=c1c2ccccc2n(Cc2ccccc2)c(=O)n1O | – | > 111 µM | – | – |
| CC(C)c1c(Cc2ccc(F)cc2)n(COCc2ccccc2)c(=O)n(O)c1=O | 7.3 µM | > 111 µM | 100% | EC50 [7]: 1.1 µM; selectivity ratio [8]: > 18; CC50 [9]: > 20 µM |
| CCc1c(Cc2ccccc2)c(=O)[nH]c(=O)n1COCc1ccc(F)cc1 | – | – | 92% | Activity [4]: 10% |
| CC(C)c1c(Cc2ccccc2)n(Cc2ccc(F)cc2)c(=O)n(O)c1=O | 22 µM | > 111 µM | – | – |
| Cc1cn(COCc2ccccc2)c(=O)n(O)c1=O | 75 µM | > 111 µM | – | – |
| CC(C)c1c(Cc2ccccc2)n(COCc2cccc(Cl)c2F)c(=O)n(O)c1=O | 2.3 µM | > 111 µM | 100% | Ratio EC50 [10]: >1.7; CC50 [14]: 2 µM; EC50 [7]: 0.95 µM; Ratio IC50 [11]: 14; CC50 [15]: 2 µM; selectivity ratio [8]: > 105; Ratio IC50 [12]: 5; Ratio IC50 [13]: 5; CC50 [16]: 2 µM; CC50 at 144 h [17]: > 100 µM |
